# PMC4207537 (Journal of Medicinal Chemistry, 2014)
# What was measured:
# M. tuberculosis (H37Rv) = assay: MIC, microbroth dilution, M. tuberculosis; assay type: cell-based; details: Mycobacterium tuberculosis, read-out: MIC M. tuberculosis (H37Rv)
# S. aureus Newman [1] = assay: Macromolecular synthesis; assay type: cell-based, Staphylococcus aureus; details: 4× MIC
# S. aureus Newman [2] = assay: Membrane potential, DiOC2; assay type: cell-based, Staphylococcus aureus; details: DiOC2(3); up to 4× MIC
# Procedure, shortened: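 Flow cytometry with the membrane-potential probe DiOC2(3) on S. aureus Newman grown in Mueller–Hinton II to OD600nm ≈ 0.3 and exposed to test compound. CCCP served as positive control and vancomycin as negative control. Three biological replicates were run.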
# E. coli topoisomerase I = target: T1, E. coli topoisomerase I (Escherichia coli, UniProt P06612); assay: Relaxation activity of E. coli topoisomerase I; assay type: biochemical
# T1 sequence (P06612 1-865): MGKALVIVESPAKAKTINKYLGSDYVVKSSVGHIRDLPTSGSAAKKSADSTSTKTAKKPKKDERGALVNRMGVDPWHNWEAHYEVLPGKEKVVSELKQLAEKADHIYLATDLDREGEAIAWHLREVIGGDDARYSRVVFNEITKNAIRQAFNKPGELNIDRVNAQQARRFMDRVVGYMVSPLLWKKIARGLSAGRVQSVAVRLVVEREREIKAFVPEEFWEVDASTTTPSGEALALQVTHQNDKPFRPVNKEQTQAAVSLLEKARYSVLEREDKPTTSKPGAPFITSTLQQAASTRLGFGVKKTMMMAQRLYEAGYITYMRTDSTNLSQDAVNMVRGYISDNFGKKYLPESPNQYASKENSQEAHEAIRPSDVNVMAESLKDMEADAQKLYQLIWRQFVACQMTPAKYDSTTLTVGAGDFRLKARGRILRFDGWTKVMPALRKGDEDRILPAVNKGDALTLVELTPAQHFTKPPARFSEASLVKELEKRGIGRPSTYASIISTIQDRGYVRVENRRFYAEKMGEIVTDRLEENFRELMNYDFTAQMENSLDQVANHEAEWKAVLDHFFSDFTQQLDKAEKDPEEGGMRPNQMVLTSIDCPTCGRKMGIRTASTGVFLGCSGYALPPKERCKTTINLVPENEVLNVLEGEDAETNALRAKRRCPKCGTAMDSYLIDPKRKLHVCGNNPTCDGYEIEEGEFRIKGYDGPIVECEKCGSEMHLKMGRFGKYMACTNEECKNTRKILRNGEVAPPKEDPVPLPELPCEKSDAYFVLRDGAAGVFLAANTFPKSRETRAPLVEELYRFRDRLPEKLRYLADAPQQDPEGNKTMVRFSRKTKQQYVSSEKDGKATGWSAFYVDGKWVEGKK
# E. coli topoisomerase IV = E. coli topoisomerase IV (Escherichia coli, UniProt P0AFI2+P20083); assay: E. coli topoisomerase IV decatenation assay; assay type: biochemical
# [3] = target: Mycobacterium tuberculosis MurE ligase; details: read-out: MurE ligase IC50; ATP-dependent MurE ligase; cited from earlier work
# [4] = test system: multidrug-resistant (MDR) strains of clinically relevant Staphylococcus aureus; details: natural olympicin A; cited from earlier work
# Clostridium difficile = details: synthetic olympicin A; cited from earlier work
# E. faecalis (ATCC 33186) = assay: microbe, parasite or virus in culture; assay type: cell-based; details: Enterococcus faecalis, ATCC33186, read-out: MIC E. faecalis (ATCC 33186)
# S. aureus Newman [5] = assay: Time kill experiments; assay type: cell-based, Staphylococcus aureus; details: for type of killing (bactericidal / bacteriostatic): time kill, up to 24 h
# S. aureus Newman [6] = assay: Selection of spontaneous mutants; assay type: cell-based, Staphylococcus aureus; details: concentrations between 1× and 4× MIC
# [7] = test system: Gram-positive bacteria tested (E. faecalis, MSSA, and MRSA); assay: MIC range over the Gram-positive bacteria tested; assay type: cell-based, Enterococcus faecalis, Staphylococcus aureus; details: range over E. faecalis and S. aureus (MSSA, MRSA) strains
# S. aureus Newman [8] = assay: microbe, parasite or virus in culture; assay type: cell-based; details: Staphylococcus aureus, read-out: MIC against S. aureus Newman
# Chain of E. coli topoisomerase IV (P0AFI2 whole entry): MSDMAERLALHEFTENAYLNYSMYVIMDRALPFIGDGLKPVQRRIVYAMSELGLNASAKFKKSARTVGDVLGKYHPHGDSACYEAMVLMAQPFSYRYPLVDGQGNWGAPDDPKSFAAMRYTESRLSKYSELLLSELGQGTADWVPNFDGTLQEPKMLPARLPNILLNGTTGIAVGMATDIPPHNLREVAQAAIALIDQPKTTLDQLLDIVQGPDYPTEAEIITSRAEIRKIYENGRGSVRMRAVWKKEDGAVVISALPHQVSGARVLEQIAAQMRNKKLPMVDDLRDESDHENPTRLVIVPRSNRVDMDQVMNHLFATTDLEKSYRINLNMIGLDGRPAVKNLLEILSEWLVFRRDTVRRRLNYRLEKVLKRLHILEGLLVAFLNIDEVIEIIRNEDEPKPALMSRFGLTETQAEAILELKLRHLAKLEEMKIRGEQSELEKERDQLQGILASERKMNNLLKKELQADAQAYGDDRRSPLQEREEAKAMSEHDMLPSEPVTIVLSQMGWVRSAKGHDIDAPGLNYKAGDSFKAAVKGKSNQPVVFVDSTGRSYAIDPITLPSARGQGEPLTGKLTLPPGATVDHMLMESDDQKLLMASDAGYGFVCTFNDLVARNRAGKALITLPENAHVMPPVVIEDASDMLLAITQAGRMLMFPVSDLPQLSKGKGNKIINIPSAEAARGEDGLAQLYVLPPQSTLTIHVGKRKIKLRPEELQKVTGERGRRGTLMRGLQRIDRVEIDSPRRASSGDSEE
# Chain of E. coli topoisomerase IV (P20083 whole entry): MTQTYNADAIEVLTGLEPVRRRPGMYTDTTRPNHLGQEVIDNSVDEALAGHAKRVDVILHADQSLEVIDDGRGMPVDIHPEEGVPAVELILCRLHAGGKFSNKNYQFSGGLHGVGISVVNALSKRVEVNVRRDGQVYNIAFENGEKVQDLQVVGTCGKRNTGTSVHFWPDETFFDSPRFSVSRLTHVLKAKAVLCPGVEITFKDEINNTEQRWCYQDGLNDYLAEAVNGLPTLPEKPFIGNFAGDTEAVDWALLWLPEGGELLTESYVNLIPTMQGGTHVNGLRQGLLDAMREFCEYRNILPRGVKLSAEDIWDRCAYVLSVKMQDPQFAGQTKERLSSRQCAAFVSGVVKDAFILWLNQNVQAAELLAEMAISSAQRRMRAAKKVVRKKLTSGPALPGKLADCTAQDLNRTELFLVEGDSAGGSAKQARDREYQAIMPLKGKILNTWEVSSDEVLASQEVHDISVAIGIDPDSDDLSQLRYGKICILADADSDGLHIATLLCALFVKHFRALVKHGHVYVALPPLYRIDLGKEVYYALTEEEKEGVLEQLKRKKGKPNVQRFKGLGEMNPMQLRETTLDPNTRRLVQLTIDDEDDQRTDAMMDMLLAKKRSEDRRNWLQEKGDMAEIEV
smiles,measurement,setting,value
"CC[C@H](C)C(=O)c1c(O)cc(O)cc1OC/C=C(\C)CCC=C(C)C [Compound 2a, (S,E)-1-(2-((3,7-Dimethylocta-2,6-dien-1-yl)oxy)-4,6-dihydroxyphenyl)-2-methylbutan-1-one]",MIC,M. tuberculosis (H37Rv),200 mg/L
same,"effect on macromolecular synthesis (DNA, RNA, protein)",S. aureus Newman [1],Several key biosynthetic processes were simultaneously inhibited
same,effect on membrane potential,S. aureus Newman [2],dissipated the membrane potential
same,IC50,E. coli topoisomerase I,> 500 µM
same,IC50,E. coli topoisomerase IV,30 to 60 µM
same,IC50,[3],75 µM
same,MIC against a panel of MDR S. aureus strains,[4],0.5 to 1 mg/L
same,previously reported anti S. aureus activity (MIC),[4],0.5 to 1 mg/L
same,MIC against Clostridium difficile,Clostridium difficile,1 to 2 mg/L
"CCC(C)C(=O)c1c(O)cc(O)cc1OC/C=C(\C)CCC=C(C)C (stereo not drawn) [Compound 2b, (E)-1-(2-((3,7-Dimethylocta-2,6-dien-1-yl)oxy)-4,6-dihydroxyphenyl)-2-methylbutan-1-one]",MIC,E. faecalis (ATCC 33186),1.56 mg/L
"CCCCCCCCOc1cc(O)cc(O)c1C(=O)C(C)CC (stereo not drawn) [Compound 2e, 1-(2,4-Dihydroxy-6-(octyloxy)phenyl)-2-methylbutan-1-one]",IC50,E. coli topoisomerase I,> 500 µM
same,IC50,E. coli topoisomerase IV,30 to 60 µM
"CC1(C)C2CC=C(/C=C/C(=O)c3ccc(O)cc3O)C1C2 (stereo not drawn) [Compound 3g, (E)-1-(2,4-Dihydroxyphenyl)-3-(6,6-dimethylbicyclo[3.1.1]hept-2-en-2-yl)prop-2-en-1-one]",time required to achieve a 3 log reduction in cells,S. aureus Newman [5]; at its MIC (1×),up to 24 h
same,type of killing (bactericidal / bacteriostatic),S. aureus Newman [5],concentration-dependent killing
same,frequency of spontaneous mutants,S. aureus Newman [6],could not be selected
same,"effect on macromolecular synthesis (DNA, RNA, protein)",S. aureus Newman [1],Several key biosynthetic processes were simultaneously inhibited
same,effect on membrane potential,S. aureus Newman [2],dissipated the membrane potential
same,IC50,E. coli topoisomerase I,> 500 µM
same,IC50,E. coli topoisomerase IV,60 to 120 µM
"CC1(C)C2CC=C(C3CC(=O)c4ccc(O)cc4O3)C1C2 (stereo not drawn) [Compound 3j, 2-(6,6-Dimethylbicyclo[3.1.1]hept-2-en-2-yl)-7-hydroxychroman-4-one]",MIC range against Gram-positive bacteria tested,[7],largely inactive
"CC(C)=CCCC(C)CC1CC(=O)c2c(O)cccc2O1 (stereo not drawn) [Compound 3l, 2-(2,6-Dimethylhept-5-en-1-yl)-5-hydroxychroman-4-one]",MIC range against Gram-positive bacteria tested,[7],not active
"CCCCCCCC1CC(=O)c2c(O)cc(O)cc2O1 (stereo not drawn) [Compound 5f, 2-Heptyl-5,7-dihydroxychroman-4-one]",IC50,E. coli topoisomerase I,> 500 µM
same,IC50,E. coli topoisomerase IV,120 to 250 µM
"CC(C)=CCCC(C)CC1CC(=O)c2c(O)cc(O)cc2O1 (stereo not drawn) [Compound 5j, 2-(2,6-Dimethylhept-5-en-1-yl)-5,7-dihydroxychroman-4-one]",frequency of spontaneous mutants,S. aureus Newman [6],could not be selected
same,"effect on macromolecular synthesis (DNA, RNA, protein)",S. aureus Newman [1],Several key biosynthetic processes were simultaneously inhibited
same,effect on membrane potential,S. aureus Newman [2],dissipated the membrane potential
"C=CCOc1ccccc1/C=C/C(=O)c1ccc(O)cc1O [Compound 8a, (E)-3-(2-(Allyloxy)phenyl)-1-(2,4-dihydroxyphenyl)prop-2-en-1-one]",type of killing (bactericidal / bacteriostatic),S. aureus Newman [5],rapidly bactericidal
same,frequency of spontaneous mutants,S. aureus Newman [6],could not be selected
same,"effect on macromolecular synthesis (DNA, RNA, protein)",S. aureus Newman [1],Several key biosynthetic processes were simultaneously inhibited
same,IC50,E. coli topoisomerase I,> 500 µM
same,IC50,E. coli topoisomerase IV,250 to 500 µM
"CCCCCCOc1ccccc1/C=C/C(=O)c1ccc(O)cc1O [Compound 8b, (E)-1-(2,4-Dihydroxyphenyl)-3-(2-(hexyloxy)phenyl)prop-2-en-1-one]",IC50,E. coli topoisomerase I,> 500 µM
same,IC50,E. coli topoisomerase IV,60 to 120 µM
"O=C(/C=C/c1ccc(N2CCCCC2)cc1)c1ccc(O)cc1O [Compound 8d, (E)-1-(2,4-Dihydroxyphenyl)-3-(4-(piperidin-1-yl)phenyl)prop-2-en-1-one]",MIC,S. aureus Newman [8],6.25 mg/L
same,type of killing (bactericidal / bacteriostatic),S. aureus Newman [5],entirely bacteriostatic
same,"effect on macromolecular synthesis (DNA, RNA, protein)",S. aureus Newman [1],Several key biosynthetic processes were simultaneously inhibited
same,effect on membrane potential,S. aureus Newman [2],dissipated the membrane potential
same,IC50,E. coli topoisomerase I,> 500 µM
same,IC50,E. coli topoisomerase IV,500 to 1000 µM
"CCCCCCOc1ccccc1C1CC(=O)c2ccc(O)cc2O1 (stereo not drawn) [Compound 8j, 2-(2-(Hexyloxy)phenyl)-7-hydroxychroman-4-one]",IC50,E. coli topoisomerase I,> 500 µM
same,IC50,E. coli topoisomerase IV,> 1000 µM
"CCCCCCCCOc1ccccc1C1CC(=O)c2ccc(O)cc2O1 (stereo not drawn) [Compound 8k, 7-Hydroxy-2-(2-(octyloxy)phenyl)chroman-4-one]",IC50,E. coli topoisomerase I,> 500 µM
same,IC50,E. coli topoisomerase IV,> 1000 µM
O=C(O)c1cn(C2CC2)c2cc(N3CCNCC3)c(F)cc2c1=O [ciprofloxacin],MIC,S. aureus Newman [8],0.25 mg/L
CC[C@H]1OC(=O)[C@H](C)[C@@H](O[C@H]2C[C@@](C)(OC)[C@@H](O)[C@H](C)O2)[C@H](C)[C@@H](O[C@@H]2O[C@H](C)C[C@H](N(C)C)[C@H]2O)[C@](C)(O)C[C@@H](C)C(=O)[C@H](C)[C@@H](O)[C@]1(C)O [erythromycin],MIC,S. aureus Newman [8],0.78 mg/L
"C/C(=C\C(=O)OCCCCCCCCC(=O)O)C[C@@H]1OC[C@H](C[C@@H]2O[C@H]2[C@@H](C)[C@H](C)O)[C@@H](O)[C@H]1O [mupirocin, reference compound]",type of killing (bactericidal / bacteriostatic),S. aureus Newman [5],either bacteriostatic or slowly bactericidal
"CN[C@H](CC(C)C)C(=O)N[C@H]1C(=O)N[C@@H](CC(N)=O)C(=O)N[C@H]2C(=O)N[C@H]3C(=O)N[C@H](C(=O)N[C@H](C(=O)O)c4cc(O)cc(O)c4-c4cc3ccc4O)[C@H](O)c3ccc(c(Cl)c3)Oc3cc2cc(c3O[C@@H]2O[C@H](CO)[C@@H](O)[C@H](O)[C@H]2O[C@H]2C[C@](C)(N)[C@H](O)[C@H](C)O2)Oc2ccc(cc2Cl)[C@H]1O [vancomycin, reference compound]",type of killing (bactericidal / bacteriostatic),S. aureus Newman [5],either bacteriostatic or slowly bactericidal
same,effect on membrane potential,S. aureus Newman [2],failed to affect the membrane potential
